Measurements pooled from the literature.
Each line is one published result; the experiments were not run side by side.
Target: Mitogen-activated protein kinase kinase kinase 2 (MAP3K2, Homo sapiens, UniProt Q9Y2U5)
Residues used in one study (Q9Y2U5 1-619): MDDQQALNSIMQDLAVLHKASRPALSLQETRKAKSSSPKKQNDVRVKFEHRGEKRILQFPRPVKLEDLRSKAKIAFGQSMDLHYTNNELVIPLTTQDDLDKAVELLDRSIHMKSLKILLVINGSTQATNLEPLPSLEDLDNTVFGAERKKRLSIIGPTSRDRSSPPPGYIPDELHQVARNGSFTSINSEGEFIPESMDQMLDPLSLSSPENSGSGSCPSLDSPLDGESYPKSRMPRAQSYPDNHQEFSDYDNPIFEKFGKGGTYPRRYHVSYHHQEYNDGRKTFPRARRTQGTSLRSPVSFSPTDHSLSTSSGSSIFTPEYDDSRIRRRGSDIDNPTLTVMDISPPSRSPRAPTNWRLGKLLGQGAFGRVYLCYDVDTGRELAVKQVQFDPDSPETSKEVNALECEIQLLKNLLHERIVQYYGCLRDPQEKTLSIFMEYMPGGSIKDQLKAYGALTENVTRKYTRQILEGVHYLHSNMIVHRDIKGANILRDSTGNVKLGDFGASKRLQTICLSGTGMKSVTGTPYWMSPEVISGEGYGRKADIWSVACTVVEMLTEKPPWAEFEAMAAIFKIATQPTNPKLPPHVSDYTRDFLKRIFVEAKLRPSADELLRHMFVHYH

| Structure (SMILES) | read-out | action | method | cell line | concentration | quantity | result |
| --- | --- | --- | --- | --- | --- | --- | --- |
| Cc1c(C(=O)O)cc(-c2ccc(C3CCNCC3)cc2)c2ccc(-c3ccc(C(F)(F)F)cc3)cc12 | binding | – | competition with immobilised ligand | – | 1 µM | remaining binding | 100% |
| Nc1ncnc2occ(-c3ccc(NC(=O)Nc4cc(C(F)(F)F)ccc4F)cc3)c12 | cell-free assay | inhibitor | – | – | 20 µM | remaining signal | 1.4% |
| O=C1NC(=O)c2cc(Nc3ccc(F)cc3)c(Nc3ccc(F)cc3)cc21 | cell-free assay | – | – | – | 0.5 µM | remaining signal | 94.8% |
| CC(C)(O)[C@H]1CC[C@H](Nc2ccc3ncc(-c4cccc(C(F)(F)F)c4)n3n2)CC1 | enzyme activity | inhibitor | – | – | 1 µM | remaining activity | 95.8% |
| O=C1Nc2ccc(Cl)cc2C1=Cc1cc(Cl)c(O)c(Cl)c1 | cell-free assay | – | – | – | 0.5 µM | remaining signal | 95.7% |
| O=C(Nc1cnn(-c2csc(C(=O)NC3COC3)c2)c1)Nc1c(F)cccc1Cl | enzyme activity | inhibitor | – | – | 5 µM | remaining activity | 80.1% |
| Cc1nc(C2CCN(C(=O)c3ccc(OC(F)(F)F)cc3N)CC2)c2ncc(N3CCN(C)CC3)cc2n1 | cell-free assay | – | competition with immobilised ligand | – | 1 µM | remaining binding | 100% |
| CC(C)(C)c1nc2c(s1)c1nc(N)ncc1c1ccc(NS(=O)(=O)c3c(F)cccc3F)c(F)c12 | enzyme activity | inhibitor | radiometric | – | 1 µM | remaining activity | 83% |
| COc1cc(Cl)c(C(=O)N[C@@H](CN[C@H]2CC[C@@H](N)CC2)Cc2ccc(C#N)cc2)cc1-c1ccc(CN[C@H](C)c2ccc(C)cc2)o1 | enzyme activity | inhibitor | – | – | 1 µM | remaining activity | 110% |
| CCN(CC)CCNC(=O)c1c(C)[nH]c(/C=C2\C(=O)Nc3ccc(F)cc32)c1C | cell-free assay | – | – | – | 0.5 µM | remaining signal | 51.9% |
| Cc1cc(C)c(-n2ccn3nc(-c4cccnc4)cc23)cc1NC(=O)c1cc(C#N)cc(S(F)(F)(F)(F)F)c1 | cell-free assay | – | competition with immobilised ligand | – | 0.1 µM | remaining binding | 86.4% |
| CCN1CCN(Cc2ccc(NC(=O)c3ccc(C)c(/C=C/c4cnc5[nH]ccc5c4OC)c3)cc2C(F)(F)F)CC1 | target engagement in cells | inhibitor | chemoproteomics | A-375 | 0.5 µM | inhibition | -0.738% |
| CS(=O)(=O)N1CCCC(NC(=O)[C@H](CCC2CCCCC2)NC(=O)c2ccc(CNc3ncnc4c3nnn4-c3ccccc3)cc2)C1 (some centres unmarked) | cell-free assay | – | competition with immobilised ligand | – | 0.1 µM | remaining binding | 100% |
| CCOc1cc(-c2nncn2C)ccc1Nc1ncc2cc(C)nc(NCC(C)(C)C)c2n1 | cell-free assay | – | TR-FRET | – | 1 µM | inhibition | ≤ 15% |
